Reference: the array DNA melting data of Ke et al. (doi:10.1101/2024.01.08.574731)

Columns and labels:
[1] = folding enthalpy; higher = less favourable; fluorescence melt of hairpins on a sequencing array, two-state fit; settings: sodium 0.088 M
Outline: (§1)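 Cy3 fluorescence of library hairpins on a sequenced MiSeq flow cell, with annealed Cy3 and quencher oligos, was imaged in 50 mM Na-HEPES pH 8.0, 25 mM NaCl in 2.5 °C steps up to 60 °C. Signals were normalised to pre-quench Cy3 and to control variants. Melting temperature and folding enthalpy came from bootstrapped two-state fits, inverse-variance combined over four replicates. Fitted temperatures were raised by 9.35 °C to match UV melts.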

[2] = melting temperature; fluorescence melt of hairpins on a sequencing array, two-state fit, raised by 9.35 °C to match UV melts; settings: sodium 0.088 M
Outline: as §1

| Sequence | folding enthalpy [1] | Tm [2] |
| --- | --- | --- |
| GATCTAGGGTAGATC ((((((...)))))) | -22.7 kcal/mol | 36.7 °C |
| GATCTAGTATAGATC ((((((...)))))) | -41.5 kcal/mol | 49.5 °C |
| GATCTAGTGGTAGATC ((((((....)))))) | -28 kcal/mol | 38 °C |
| GATCTAGTGTTAGATC ((((((....)))))) | -30 kcal/mol | 40.6 °C |
| GATCTATAACTAGATC ((((((....)))))) | -34.2 kcal/mol | 36.7 °C |
| GATCTATACATAGATC ((((((....)))))) | -37.1 kcal/mol | 46.4 °C |
| GATCTATACGTAGATC ((((((....)))))) | -40.1 kcal/mol | 45.3 °C |
| GATCTATAGATAGATC ((((((....)))))) | -32.6 kcal/mol | 39.9 °C |
| GATCTATCAATAGATC ((((((....)))))) | -33.6 kcal/mol | 42.8 °C |
| GATCTATCCCTAGATC ((((((....)))))) | -32.4 kcal/mol | 41.4 °C |
| GATCTATCCTTAGATC ((((((....)))))) | -34.1 kcal/mol | 44.4 °C |
| GATCTATCTTTAGATC ((((((....)))))) | -24.1 kcal/mol | 43.1 °C |
| GATCTATGGTTAGATC ((((((....)))))) | -36 kcal/mol | 41.5 °C |
| GATCTATGTTTAGATC ((((((....)))))) | -32.9 kcal/mol | 43.9 °C |
| GATCTCAACTGAGATC ((((((....)))))) | -44.1 kcal/mol | 52.1 °C |
| GATCTCAAGAGAGATC ((((((....)))))) | -32.5 kcal/mol | 49.4 °C |
| GATCTCAAGCGAGATC ((((((....)))))) | -37.6 kcal/mol | 50.4 °C |
| GATCTCACATGAGATC ((((((....)))))) | -40.1 kcal/mol | 52.5 °C |
| GATCTCACCAGAGATC ((((((....)))))) | -31.9 kcal/mol | 54.5 °C |
| GATCTCACGAAAGTGATC (((..(((....)))))) | -9.7 kcal/mol | 30.2 °C |
| GATCTCACGGAGATC ((((((...)))))) | -41.9 kcal/mol | 54.1 °C |
| GATCTCATGGAGATC ((((((...)))))) | -33.9 kcal/mol | 54 °C |
| GATCTCATTGGAGATC ((((((....)))))) | -38.7 kcal/mol | 52.2 °C |
| GATCTCCAAGGAGATC ((((((....)))))) | -35 kcal/mol | 55.7 °C |

| Sequence | folding enthalpy [1] | Tm [2] |
| --- | --- | --- |
| GATCTCCAGAGAGATC ((((((....)))))) | -38.8 kcal/mol | 52 °C |
| GATCTCCAGTGAGATC ((((((....)))))) | -32 kcal/mol | 50.7 °C |
| GATCTCCCAAGAGATC ((((((....)))))) | -34.3 kcal/mol | 53.4 °C |
| GATCTCCCAGAGATC ((((((...)))))) | -40 kcal/mol | 53.5 °C |
| GATCTCCCCGGAGATC ((((((....)))))) | -35.1 kcal/mol | 57.6 °C |
| GATCTCCCTCGAGATC ((((((....)))))) | -41.1 kcal/mol | 51.7 °C |
| GATCTCCCTTGAGATC ((((((....)))))) | -39.4 kcal/mol | 52.6 °C |
| GATCTCCGAAAGGAATC (((.(((....)))))) | -14.4 kcal/mol | 33.3 °C |
| GATCTCCGAAAGGACATC (((.(((....))).))) | -17 kcal/mol | 30.4 °C |
| GATCTCCGGGAGATC ((((((...)))))) | -39.7 kcal/mol | 52.8 °C |
| GATCTCCTACGAGATC ((((((....)))))) | -34.5 kcal/mol | 52.4 °C |
| GATCTCCTATGAGATC ((((((....)))))) | -39.2 kcal/mol | 53.4 °C |
| GATCTCCTCGAGATC ((((((...)))))) | -38.6 kcal/mol | 54.5 °C |
| GATCTCCTGTGAGATC ((((((....)))))) | -45.7 kcal/mol | 52.5 °C |
| GATCTCCTTAGAGATC ((((((....)))))) | -37.1 kcal/mol | 56.4 °C |
| GATCTCCTTCGAGATC ((((((....)))))) | -42.5 kcal/mol | 52.1 °C |
| GATCTCGAAGAGATC ((((((...)))))) | -34.2 kcal/mol | 68.5 °C |
| GATCTCGAAGGAGATC ((((((....)))))) | -32.9 kcal/mol | 55.1 °C |
| GATCTCGACGAGATC ((((((...)))))) | -38.9 kcal/mol | 57.4 °C |
| GATCTCGAGAGAGATC ((((((....)))))) | -32.6 kcal/mol | 63.7 °C |
| GATCTCGAGCGAGATC ((((((....)))))) | -48.4 kcal/mol | 53.3 °C |
| GATCTCGAGTGAGATC ((((((....)))))) | -35.7 kcal/mol | 51.8 °C |
| GATCTCGCGTGAGATC ((((((....)))))) | -34.7 kcal/mol | 53.8 °C |
| GATCTCGGAAACGAGGTC ((.((((....)))).)) | -50.8 kcal/mol | 50.2 °C |

| Sequence | folding enthalpy [1] | Tm [2] |
| --- | --- | --- |
| GATCTCGGCAGAGATC ((((((....)))))) | -42 kcal/mol | 68.1 °C |
| GATCTCGGCTGAGATC ((((((....)))))) | -44.5 kcal/mol | 56.5 °C |
| GATCTCGGTTGAGATC ((((((....)))))) | -30.5 kcal/mol | 53.5 °C |
| GATCTCGTAGGAGATC ((((((....)))))) | -33.9 kcal/mol | 56.6 °C |
| GATCTCGTCTGAGATC ((((((....)))))) | -41.8 kcal/mol | 55.3 °C |
| GATCTCTAACGAGATC ((((((....)))))) | -33.4 kcal/mol | 49.4 °C |
| GATCTCTATGGAGATC ((((((....)))))) | -42.8 kcal/mol | 54.9 °C |
| GATCTCTCAAGAGATC ((((((....)))))) | -40.8 kcal/mol | 53.7 °C |
| GATCTCTCACGAGATC ((((((....)))))) | -37.2 kcal/mol | 51.6 °C |
| GATCTCTCCAGAGATC ((((((....)))))) | -40.2 kcal/mol | 56.7 °C |
| GATCTCTCCGAGATC ((((((...)))))) | -40.7 kcal/mol | 56.7 °C |
| GATCTCTCGCGAGATC ((((((....)))))) | -42.2 kcal/mol | 51.4 °C |
| GATCTCTCGGGAGATC ((((((....)))))) | -38.3 kcal/mol | 53.5 °C |
| GATCTCTGCCGAGATC ((((((....)))))) | -37.9 kcal/mol | 51.3 °C |
| GATCTCTTACGAGATC ((((((....)))))) | -44.7 kcal/mol | 52.2 °C |
| GATCTCTTCAGAGATC ((((((....)))))) | -40.9 kcal/mol | 60.1 °C |
| GATCTCTTGGAGATC ((((((...)))))) | -37.8 kcal/mol | 54.4 °C |
| GATCTGAAAACAGATC ((((((....)))))) | -27.5 kcal/mol | 42.8 °C |
| GATCTGAAACCAGATC ((((((....)))))) | -29.7 kcal/mol | 43 °C |
| GATCTGAACCAGATC ((((((...)))))) | -34.6 kcal/mol | 46 °C |
| GATCTGAACTCAGATC ((((((....)))))) | -38.6 kcal/mol | 48 °C |
| GATCTGAAGACAGATC ((((((....)))))) | -27.7 kcal/mol | 44.8 °C |
| GATCTGAATGCAGATC ((((((....)))))) | -30.7 kcal/mol | 47.3 °C |
| GATCTGACACCAGATC ((((((....)))))) | -34.7 kcal/mol | 46.1 °C |
